Laboratory results published in ChEMBL document CHEMBL3734687, “Mechanism of action of antiepileptic ceramide from Red Sea soft coral Sarcophyton auritum” (2015).
Calls of active or inactive are those of the source. The rule behind the calls is not given here.

Assays:
Mus musculus [1] = species on record: Mus musculus; experiment: Anticonvulsant activity in mouse assessed as time to death post pentylenetetrazole challenge measured for 20 mins; assay type: functional
In short: (§1)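 Mice given an acute pentylenetetrazole challenge (70 mg/kg, i.p.). Time to death recorded over a 20 min observation. Some groups were pretreated with bicuculline (0.1 mg/kg, i.p.) or ondansetron (1 mg/kg, i.p.) before the test agent. n = 6 per group. One-way ANOVA with Bonferroni post-test, P<0.05.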

Mus musculus [2] = experiment: Anxiolytic activity in mouse assessed as increase in time spent in the open arm at 1 mg/kg measured for 3 mins by elevated plus maze test relative to vehicle treated control; assay type: functional, organism-based
In short: (§2)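 Elevated plus maze in mice, 3 min screen. Read-out is percent of time spent in the open arms versus vehicle-treated mice. Diazepam reference at 1 mg/kg. Pretreatment with bicuculline (0.1 mg/kg, i.p.) or ondansetron (1 mg/kg, i.p.) preceded the test agent. n = 6/group. One-way ANOVA followed by Bonferroni, P<0.05.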

Mus musculus [3] = experiment: Anxiolytic activity in mouse assessed as increase in time spent in the light area at 1 mg/kg, ip measured for 3 mins by dark-light transition test; assay type: functional, organism-based
In short: (§3)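 Dark-light transition box in mice, 3 min session. Cumulative time spent in the light area was recorded. Diazepam reference at 1 mg/kg i.p. Antagonist arms were pretreated with bicuculline (0.1 mg/kg, i.p.) or ondansetron (1 mg/kg, i.p.) before the test agent. n = 6. One-way ANOVA with Bonferroni comparisons, P<0.05.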

Mus musculus [4] = experiment: Anxiolytic activity in mouse assessed as increase in time spent in the open arm pretreated with 0.1 mg/kg, ip GABA-A blocker bicuculline followed by compound administration measured for 3 mins by elevated plus maze test; assay type: functional, organism-based; in short: as §2
Mus musculus [5] = species on record: Mus musculus; experiment: Anxiolytic activity in mouse assessed as increase in time spent in the open arm measured for 3 mins by elevated plus maze test relative to vehicle treated control; assay type: functional, organism-based; in short: as §2
Mus musculus [6] = experiment: Anticonvulsant activity in mouse model of PTZ-induced seizures assessed as prolongation of death time post pentylenetetrazole challenge pretreated with 0.1 mg/kg, ip GABA-A blocker bicuculline followed by compound administration measured for 20 mins; assay type: functional, organism-based; in short: as §1
Mus musculus [7] = experiment: Anticonvulsant activity in mouse model of PTZ-induced seizures assessed as prolongation of death time post pentylenetetrazole challenge pretreated with 1 mg/kg, ip 5-HT3 receptor blocker ondansetron followed by compound administration measured for 20 mins; assay type: functional, organism-based; in short: as §1
Mus musculus [8] = species on record: Mus musculus; experiment: Anxiolytic activity in mouse assessed as increase in time spent in the light area measured for 3 mins by dark-light transition test; assay type: functional, organism-based; in short: as §3
Mus musculus [9] = experiment: Anxiolytic activity in mouse assessed as increase in time spent in the light area pretreated with 1 mg/kg, ip 5-HT3 receptor blocker ondansetron followed by compound administration measured for 3 mins by dark-light transition test; assay type: functional, organism-based; in short: as §3
Mus musculus [10] = experiment: Anxiolytic activity in mouse assessed as increase in time spent in the light area pretreated with 0.1 mg/kg, ip GABA-A blocker bicuculline followed by compound administration measured for 3 mins by dark-light transition test; assay type: functional, organism-based; in short: as §3
Mus musculus [11] = experiment: Anxiolytic activity in mouse assessed as increase in time spent in the open arm pretreated with 1 mg/kg, ip 5-HT3 receptor blocker ondansetron followed by compound administration measured for 3 mins by elevated plus maze test; assay type: functional, organism-based; in short: as §2

| SMILES | Time (Mus musculus [1]) [s] | Activity (Mus musculus [2]) | Activity (Mus musculus [3]) | Activity (Mus musculus [4]) | Activity (Mus musculus [5]) | Activity (Mus musculus [6]) | Activity (Mus musculus [7]) | Activity (Mus musculus [8]) | Activity (Mus musculus [9]) | Activity (Mus musculus [10]) | Activity (Mus musculus [11]) |
| --- | --- | --- | --- | --- | --- | --- | --- | --- | --- | --- | --- |
| CN1C(=O)CN=C(c2ccccc2)c2cc(Cl)ccc21 [DIAZEPAM] | 536 | Active | Active |  |  |  |  |  |  |  |  |
| CCCCCCCCCCCCCC/C=C/C=C/[C@@H](O)[C@H](CO)NC(=O)CCCCCCCCCCCC | 911 |  |  | inactive | Active | inactive | Active | Active | Active | inactive | Active |
